We go through four molecules from paper PMC11032538 (Alzheimer's & Dementia, 2024).

In assay [1] the test system is p-tau species. Put plainly: ^3H-UCB-J saturation binding in AD P1 fraction pre-blocked with tau PET ligands. Also on record: species or system Human. As to conditions: 10 μM pre-blocking of frontal cortex AD P1 fraction. The essentials:
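AD frontal cortex pooled P1 fraction was pre-blocked with 10 μM unlabeled tau PET ligand on ice for 1 h. It was then spun at 2800 rpm for 10–15 min at 4°C to remove free ligand and resuspended in binding buffer. Saturation binding used 0–40 nM ³H-UCB-J, 2 h at room temperature, with filtration and scintillation counting. Data are means ± SEM of three to four experiments in duplicate.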

Assay [2] deals with T1, SV2A (Homo sapiens, UniProt Q7L0J3). The class given is binding. The conditions noted are these: 1 mM levetiracetam; 5 nM ^3H-UCB-J; CN frontal cortex P2 (Figure S2).
Assay [3] concerns p-tau species. Put plainly: ^3H-UCB-J vs MK6240 competition binding in P1 fractions. Also on record: species or system Human. The conditions noted are these: 100 μM; CN and AD P1 fraction; 5 nM ^3H-UCB-J. The essentials: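 Pooled frontal cortex P1 fractions (0.05 mg protein) from one control and one AD pool. These were incubated 2 h at room temperature with 5 nM ³H-UCB-J plus increasing unlabeled competitor (10⁻¹⁴ to 10⁻⁴) in Tris-HCl pH 7.4 binding buffer. Samples were filtered and counted by scintillation. Binding was expressed as % of total; IC₅₀ came from non-linear competitive-binding regression.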

Assay [4] has as its target T1, SV2A. The conditions noted are these: AD middle frontal cortex; ref 34 Mikkelsen et al.; cited from earlier work.
Another assay has as its target tau (Homo sapiens, UniProt P10636). As to the kind of experiment: ^3H-MK6240 vs UCB-J competition binding in P1 fractions. The conditions noted are these: up to 10 μM UCB-J; CN and AD P1 fractions; 0.5 nM ^3H-MK6240.
The target of assay [5] is T1, SV2A. The conditions noted are these: frontal cortex (middle frontal gyrus) autoradiography; ref 24 Metaxas et al.; cited from earlier work.

T1 sequence (Q7L0J3 whole entry): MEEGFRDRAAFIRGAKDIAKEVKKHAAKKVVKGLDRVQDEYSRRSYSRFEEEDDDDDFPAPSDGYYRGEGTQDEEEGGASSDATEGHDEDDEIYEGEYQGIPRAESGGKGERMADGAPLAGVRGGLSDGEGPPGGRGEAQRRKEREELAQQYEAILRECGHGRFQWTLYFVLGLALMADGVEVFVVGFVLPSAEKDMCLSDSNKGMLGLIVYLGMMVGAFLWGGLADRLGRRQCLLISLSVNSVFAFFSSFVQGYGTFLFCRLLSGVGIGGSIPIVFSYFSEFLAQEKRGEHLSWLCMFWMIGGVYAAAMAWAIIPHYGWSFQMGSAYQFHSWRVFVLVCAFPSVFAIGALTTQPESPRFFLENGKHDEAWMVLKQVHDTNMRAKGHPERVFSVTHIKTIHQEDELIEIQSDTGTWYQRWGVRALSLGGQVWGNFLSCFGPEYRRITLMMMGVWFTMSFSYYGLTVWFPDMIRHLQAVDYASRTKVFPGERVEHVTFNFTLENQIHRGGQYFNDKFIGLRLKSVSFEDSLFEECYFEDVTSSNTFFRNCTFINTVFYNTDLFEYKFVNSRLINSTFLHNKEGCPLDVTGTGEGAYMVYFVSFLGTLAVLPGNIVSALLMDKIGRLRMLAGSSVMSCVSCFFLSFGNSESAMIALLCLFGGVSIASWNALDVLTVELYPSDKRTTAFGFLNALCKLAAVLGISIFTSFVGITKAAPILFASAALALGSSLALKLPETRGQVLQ
Sequence of tau (P10636 623-758 limits assumed): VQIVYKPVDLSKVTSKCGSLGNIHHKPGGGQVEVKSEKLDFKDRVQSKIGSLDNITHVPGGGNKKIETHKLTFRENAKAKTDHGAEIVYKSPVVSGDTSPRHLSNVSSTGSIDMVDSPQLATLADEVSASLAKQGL

On to `Fc1ccc(-c2ccc3c(c2)[nH]c2ccncc23)cn1` [AV-1451], for which the “reduction in ^3H-UCB-J binding compared to unblocked AD P1 fractions” value in the assay on p-tau species [1] was “≈ 22%”.
Turning to `CC[C@@H](C(N)=O)N1CCCC1=O` [Levetiracetam], the “displacement of ^3H-UCB-J binding compared with 1 μM UCB-J” value on SV2A [2] is listed as “same displacement”.
As to `Nc1c(F)ccc2cnc(-n3ccc4ccncc43)cc12` [MK6240], in the assay on p-tau species [3], the “displacement of ^3H-UCB-J binding” value is recorded as “≈ 38%”. For the same molecule, the “reduction in ^3H-UCB-J binding compared to unblocked AD P1 fractions” value in the assay on p-tau species [1] is listed as “≈ 22%”.
Turning to `Cc1cnccc1CN1C[C@@H](c2cc(F)c(F)c(F)c2)CC1=O` [UCB-J], the “reduction in UCB-J binding in AD compared to CN” value on SV2A [4] was 19%. The “displacement of ^3H-MK6240 binding” value at tau is “no displacement”. At SV2A [5], the “difference in UCB-J binding between AD and CN cases” value is “no difference”.
